Source: PubChem
Rows were chosen to be rich in hits. Some 2.2% of all compounds tested hit in one or more screens of this group.
FN deposition inh – fibronectin deposition inhibition; AH1F fibroblasts, Alexa488-fibronectin deposition fluorescence, overnight; inhibition, % at 12.6 µM; hit rate 0.086% among 350,000;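 active means mean inhibition across replicates of 30% or more, regardless of how many single replicates reach that level; inconclusive means mean under 30% yet at least half of replicates reach 30%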;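 further: positive control wells lacked labelled fibronectin entirely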
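test system = AH1F fibroblasts assembling fluorescent fibronectin matrix | quantity = 10000 AH1F cells per well | buffer or medium = DMEM plus 2% serum, read in PBS | doses = single dose, pinned | incubation = 1 h cell attachment, overnight exposure to compound and label | detection = fluorescence at 485 nm excitation, 525 nm emission | read-out basis = inhibition from reduced deposited-fibronectin fluorescence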
ERp5 inh – blocks human ERp5 reductase activity on insulin; ERp5 insulin aggregation, absorbance 650 nm, 90 min; inhibition, % at 9.99 µM; hit rate 0.05% among 350,000; AID 651711;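 active means mean replicate inhibition above about 25%, with every replicate also reaching it, limit read from the data, passing the limit was not always enough; inconclusive means only one of those two criteria met; inactive means neither criterion met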
Target sequence (Q15084 whole entry, looked up): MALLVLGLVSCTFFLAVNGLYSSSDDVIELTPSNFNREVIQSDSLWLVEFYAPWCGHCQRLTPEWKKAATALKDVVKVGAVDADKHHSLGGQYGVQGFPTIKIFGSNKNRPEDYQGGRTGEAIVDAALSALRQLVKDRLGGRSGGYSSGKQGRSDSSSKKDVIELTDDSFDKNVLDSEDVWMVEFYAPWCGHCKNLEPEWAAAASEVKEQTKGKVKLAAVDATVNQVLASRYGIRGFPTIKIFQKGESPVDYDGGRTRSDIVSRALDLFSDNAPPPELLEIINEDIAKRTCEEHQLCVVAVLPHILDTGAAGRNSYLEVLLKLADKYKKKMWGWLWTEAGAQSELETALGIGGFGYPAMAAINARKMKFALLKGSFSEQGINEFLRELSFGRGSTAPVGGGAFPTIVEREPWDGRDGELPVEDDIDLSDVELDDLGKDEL
Env fusion inh – HIV envelope-mediated fusion inhibition; hit rate 1.1% among 360,000; AID 651610; HeLa-JRFL Env/CEM21 cell fusion, luciferase; inhibition, % at 12.3 µM;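 active means mean replicate inhibition score of at least 50 and every replicate individually at or above 50; inconclusive means only one of the two criteria met; inactive means mean below 50 and not all replicates reaching 50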;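 further: 0% = plate neutral controls and 100% = maraviroc near 300 nM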
PvdQ acylase – blocks Pseudomonas aeruginosa PvdQ acylase activity. purified PvdQ acylase, fluorescence plate reader. inhibition, % at 10 µM. hit rate 0.063% among 340,000. AID 488965; in the data active means inhibition above about 30%, passing the limit was not always enough; inconclusive means no clear call, values can overlap the other calls;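 further: 0% = vehicle neutral wells and 100% = reference inhibitor wells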
PDI turbidity – PDI (human) enzyme inhibition; P07237; PDI insulin aggregation turbidity, A650, 90 min; inhibition, % at 10 µM; hit rate 0.052% among 350,000; AID 588391;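 active means mean inhibition across replicates of 30% or more, whatever share of single replicates reach that level; inconclusive means mean inhibition below 30% while every single replicate reaches 30%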
Ecoli rRNA inh – inhibits bacterial ribosomal RNA function over humanized ribosomes; E. coli WT GFP vs humanized-ribosome RFP mutants, fluorescence, 24 h; hits give low values; DMSO median 0, no signal -100; GFP signal change (wild-type ribosome), % (test concentration not listed); hit rate 1.6% among 350,000;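 active means significant combined selectivity score with lowered wild-type GFP, culture density cut under 30%, mutant RFP and density less affected; inactive means any of these conditions unmet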
The depositor's hits bear a star; ? = inconclusive; / = no result shown; ! = not confirmed by another sample; [ ] = another dose, or the depositor's remark.

SMILES | FN deposition inh | ERp5 inh | Env fusion inh | PvdQ acylase | PDI turbidity | Ecoli rRNA inh
CN(C)S(=O)(=O)N1CCN(c2cc(Cl)ccc2Cl)CC1 | 5 | / | -77 | 22 | 4 | /
NS(=O)(=O)c1cccc(NC(=O)CCN2C(=O)C3CCCCC3C2=O)c1 (stereo unspecified) | 33* | 4 | -6 | 1 | -8 | 24
COc1cccc(NC(=O)CNC(=O)c2ccccc2)c1 | / | / | / | -5 | 9 | /
CNC[C@@H]1Oc2ccc(NC(=O)Cc3cn(C)c4ccccc34)cc2C(=O)N([C@@H](C)CO)C[C@@H]1C | 3 | / | / | / | / | 8
O=C(c1ccc(Cl)cc1)C(CN1CCCC1)c1ccccc1 (stereo unspecified) | 53* | 1 | -412 | -14 | -8 | -9
Cc1cc(C)c([C@@H]2C[C@H]3CN(C4CCCC4)C(=O)[C@]34CCCN24)c(-n2cccn2)c1 | 38* | 2 | -63 | 2 | 15 | 6
C[C@@H]1CN([C@@H](C)CO)C(=O)c2cc(-c3ccccc3)cnc2O[C@@H]1CN(C)Cc1ccccc1 | 38* | -4 | -10[16.7 µM] | / | / | 1
CC(=O)Oc1ccc2c(=O)c(-c3ccccc3)coc2c1 | / | -2 | -44 | -5 | 7 | -24*
COc1cc2oc(=O)cc(-c3cccc(-c4cccc(C)c4)c3)c2c(OC)c1OC | -2 | 2 | 57* | -6 | 2 | 5
CCN1C(=O)C(CC(=O)Nc2ccc(OC)cc2)N(Cc2ccco2)C1=S (stereo unspecified) | -4 | / | 4 | -4 | 4 | /
Cc1noc(C)c1S(=O)(=O)N(C)C[C@@H]1Oc2ccc(NC(=O)Nc3cccc4ccccc34)cc2CC(=O)N([C@@H](C)CO)C[C@@H]1C | -5 | -2 | 59*[16.7 µM] | / | / | -1
O=C(/C=C/c1ccccc1)CC(O)(c1ccccc1)C(F)(F)F (stereo unspecified) | / | / | / | -11 | 17 | /
Cc1ccc(C(=O)Nc2ccc(NC(=O)c3cccs3)cc2)cc1[N+](=O)[O-] | 0 | -2 | -67 | -9 | -4 | 12
COc1ccc(OC)c(/C=C/C(=O)OCC(=O)N2CCCC2)c1 | 0 | / | / | -10 | 5 | 2
Cc1oc2ccc(O)c(CN3CCOCC3)c2c1C(=O)c1ccc(Cl)cc1 | -5 | / | ? | -3 | 3 | /
N#C/C(=C\c1cccc(O)c1)c1nc2ccccc2o1 | 0 | 4 | -21 | 3 | -1 | -18*
CCc1ccc(CN2CCN(C(=O)c3cccc(OC)c3OC)CC2)cc1 | -8 | 0 | 89* | -14 | 4 | -8
CCC(=O)Nc1ccc2c(c1)C(=O)N(C)C[C@H](OC)[C@H](C)CN(C(=O)CC1CC1)[C@@H](C)CO2 | -6 | -3 | / | / | / | 0
Cc1ccc(/C=C2/CNC/C(=C/c3ccc(C)cc3)C2=O)cc1 | 0 | -10 | 66* | -16 | -2 | -14
Nc1ncn([C@H]2C[C@H](O)[C@@H](CO)O2)c(=O)n1 | 1 | -8 | 69* | 13 | 8 | /
Cc1ccc(-c2cnc3c(c2)C(=O)N([C@@H](C)CO)C[C@H](C)[C@@H](CN(C)C(=O)c2ccc(F)cc2)O3)cc1 | / | -5 | -32[16.7 µM] | / | / | -1
Cc1noc(C)c1S(=O)(=O)N(C)C[C@@H]1Oc2ccc(NC(=O)Nc3ccccc3)cc2CC(=O)N([C@@H](C)CO)C[C@@H]1C | / | / | 85*[16.7 µM] | / | / | 5
C[C@@H]1CCCCO[C@@H](CN(C)Cc2ccc(C(=O)Nc3ccccc3N)cc2)[C@@H](C)CN([C@H](C)CO)C(=O)c2cc(NC(=O)C3CCCCC3)ccc2O1 | / | / | / | / | / | 0
C/C=C/c1ccc2c(c1)O[C@H](CN(C)C(=O)COC)[C@@H](C)CN([C@@H](C)CO)S2(=O)=O | 1 | / | 0[16.7 µM] | / | / | 0
COC(=O)CCC(=O)N(CCN(Cc1ccccc1)C(=O)CCC(=O)OC)Cc1ccccc1 | -12 | 1 | -24 | -13 | 5 | -16*
SMILES | FN deposition inh | ERp5 inh | Env fusion inh | PvdQ acylase | PDI turbidity | Ecoli rRNA inh
C[C@H]1CN([C@@H](C)CO)C(=O)Cc2cc(NS(=O)(=O)c3ccccc3)ccc2O[C@H]1CN(C)Cc1ccccc1 | / | 8 | 0[16.7 µM] | / | / | 0
COC(=O)[C@]1(Cc2ccccc2)N[C@H](CN(C)S(=O)(=O)c2ccc(C)cc2)[C@@H]2C(=O)N(Cc3ccccc3)C(=O)[C@@H]21 | 8 | 2 | 1 | -12 | -10 | 6
O=C(N[C@@H]1CC[C@H](CCNS(=O)(=O)Cc2ccccc2)O[C@H]1CO)c1cnccn1 | 13 | -2 | 5[16.7 µM] | / | / | 1
Cc1cc(OC(C)C(=O)NCC(O)c2ccccc2)c2c(C)c(C)c(=O)oc2c1 (stereo unspecified) | -6 | -6 | -33 | -2 | 1 | -2
O=C(Nc1nc2ccc(F)cc2s1)C1=COCCO1 | -2 | -1 | -23 | 18 | -11 | -20*
Cc1cc(NC(=O)c2cc([N+](=O)[O-])cc([N+](=O)[O-])c2)no1 | 8 | 2 | -10 | / | 5 | -22
Cc1ccc(S(=O)(=O)NCc2ccncc2)cc1C | 0 | 3 | -1 | -4 | 1 | 1
OC[C@@H]1[C@@H](c2ccc(C#Cc3ccccc3)cc2)[C@@H]2CN(Cc3ccccn3)CCCCN12 | / | / | / | / | / | -60
C[C@H](CO)N1C[C@H](C)[C@@H](CN(C)C)Oc2ccc(NS(=O)(=O)c3ccc(Cl)cc3)cc2C1=O | / | -1 | / | / | / | 3
C[C@@H]1CN([C@H](C)CO)C(=O)c2cc(NC(=O)Nc3ccc(F)cc3)ccc2O[C@@H]1CN(C)Cc1ccc(-c2ccccc2)cc1 | 12 | 4 | -5[16.7 µM] | / | / | -2
COC(=O)c1ccccc1NC(=O)c1nc(S(=O)(=O)Cc2ccccc2)ncc1Cl | 5 | 10 | 1 | -5 | -5 | 5
CCCN1[C@H](C(=O)N[C@@H](C)c2ccccc2)[C@@H](CO)[C@@H]2Cn3c(ccc(-c4cccc(F)c4)c3=O)[C@@H]21 | / | -8 | 64*[16.7 µM] | / | / | -13
N#C[C@H]1[C@@H](c2ccc(-c3ccccc3)cc2)[C@@H](CO)N1S(=O)(=O)Cc1ccccc1 | -5 | 5 | 62*[16.7 µM] | / | / | -45
O=C(N(c1ccccn1)c1ccccn1)C12CC3CC(CC(Cl)(C3)C1)C2 | / | -1 | 73* | 1 | 2 | 1
C/C(=N\N=C(/N)SC1CC(=O)N(c2ccc(Cl)cc2)C1=O)c1cccs1 (stereo unspecified) | -7 | / | -102 | 0 | -9 | /
COc1ccc(-c2cc(=O)oc3cc(OC(=O)C4CCCCC4)c(Cl)cc23)cc1 | 9 | 4 | 66* | -4 | -2 | 7
CCCCCCc1nc2ccccc2c(=O)n1NC(=O)c1c(O)c2c(n(CC(C)C)c1=O)CCCC2 | 17 | / | 73* | -13 | 1 | /
Cc1cccc(C)c1NC(=O)NC1(C(=O)N2CCCCC2)CCCCC1 | 7 | 3 | -5 | -20 | 5 | 2
